Measured values taken from ChEMBL document CHEMBL1123812, “Pyrroloisoquinoline antidepressants. 2. In-depth exploration of structure-activity relationships” (J Med Chem, 1987).
The source made the active and inactive calls.

Experiments:
Mus musculus [1] = assay: Ability to antagonise intraperitoneal dose; inactive (<10% antagonism) at 30 mg/kg is represented as I-30.; format: functional, organism-based; parameters: dose 30 mg/kg
Summary of the method: (§1)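 Nonfasted male Swiss Webster mice, 18–24 g, ten per dose level and in saline controls. Test compound given ip 30 min before tetrabenazine 32 mg/kg ip; dose expressed as free base. Motor activity and ptosis scored. Control response ≤90% corrected by Abbott's formula.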

D(1A) dopamine receptor = D(1A) dopamine receptor (Rattus norvegicus, UniProt P18901); assay: Binding affinity towards Dopamine receptor D1
D(1A) dopamine receptor, sequence (P18901 whole entry): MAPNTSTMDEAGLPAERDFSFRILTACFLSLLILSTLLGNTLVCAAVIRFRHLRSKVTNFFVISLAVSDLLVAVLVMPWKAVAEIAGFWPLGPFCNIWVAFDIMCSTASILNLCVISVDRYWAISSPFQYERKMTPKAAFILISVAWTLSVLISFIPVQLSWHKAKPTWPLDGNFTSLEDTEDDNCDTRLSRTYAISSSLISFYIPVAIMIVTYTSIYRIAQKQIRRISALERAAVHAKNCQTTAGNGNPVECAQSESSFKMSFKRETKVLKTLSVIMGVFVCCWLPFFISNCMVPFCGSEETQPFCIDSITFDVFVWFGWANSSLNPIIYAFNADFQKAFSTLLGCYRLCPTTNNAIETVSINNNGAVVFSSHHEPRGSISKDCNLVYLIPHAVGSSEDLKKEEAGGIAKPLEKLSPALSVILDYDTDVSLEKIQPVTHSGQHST

D(2) dopamine receptor = D(2) dopamine receptor (Rattus norvegicus, UniProt P61169); assay: Binding affinity towards Dopamine receptor D2
D(2) dopamine receptor, sequence (P61169 whole entry): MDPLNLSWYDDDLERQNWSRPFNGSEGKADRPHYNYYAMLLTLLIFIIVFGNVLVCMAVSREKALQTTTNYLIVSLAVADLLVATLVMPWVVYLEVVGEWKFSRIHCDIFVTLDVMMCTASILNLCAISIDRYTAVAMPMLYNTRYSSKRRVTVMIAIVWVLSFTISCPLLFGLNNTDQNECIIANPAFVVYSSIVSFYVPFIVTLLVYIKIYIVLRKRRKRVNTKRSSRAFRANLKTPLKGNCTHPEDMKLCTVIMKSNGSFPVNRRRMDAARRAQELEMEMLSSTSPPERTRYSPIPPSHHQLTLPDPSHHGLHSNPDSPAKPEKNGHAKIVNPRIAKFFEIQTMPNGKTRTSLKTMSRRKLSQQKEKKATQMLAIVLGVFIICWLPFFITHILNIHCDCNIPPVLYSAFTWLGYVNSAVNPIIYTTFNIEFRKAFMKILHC

Mus musculus [2] = assay: Ability to antagonise intraperitoneal administration; weakly active (>=10% and <=30% antagonism) at 30 mg/kg is represented as >30; format: functional; conditions: ip; summary of the method: as §1
[3] = molecular target: Sodium-dependent dopamine transporter (Rattus norvegicus, UniProt P23977); assay: Inhibition of the uptake of tritiated dopamine (DA) in rat synaptosomes; format: subcellular, Brain
Sodium-dependent dopamine transporter, sequence (P23977 whole entry): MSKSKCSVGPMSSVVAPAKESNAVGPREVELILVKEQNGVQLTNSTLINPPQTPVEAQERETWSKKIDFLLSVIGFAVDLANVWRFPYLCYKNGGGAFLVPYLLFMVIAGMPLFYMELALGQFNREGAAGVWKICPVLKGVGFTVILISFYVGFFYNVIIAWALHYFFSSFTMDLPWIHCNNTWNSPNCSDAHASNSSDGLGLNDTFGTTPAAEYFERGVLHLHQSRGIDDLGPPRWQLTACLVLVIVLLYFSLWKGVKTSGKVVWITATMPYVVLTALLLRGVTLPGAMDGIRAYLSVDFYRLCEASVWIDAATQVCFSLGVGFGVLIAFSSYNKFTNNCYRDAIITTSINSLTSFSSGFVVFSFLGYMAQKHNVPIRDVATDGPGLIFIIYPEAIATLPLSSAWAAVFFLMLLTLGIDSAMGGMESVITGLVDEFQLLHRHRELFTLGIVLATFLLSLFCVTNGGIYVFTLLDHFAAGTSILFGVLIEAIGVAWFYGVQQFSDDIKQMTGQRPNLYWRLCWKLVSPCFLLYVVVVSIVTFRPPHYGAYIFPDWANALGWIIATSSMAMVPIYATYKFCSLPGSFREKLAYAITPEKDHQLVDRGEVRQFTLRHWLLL

Rattus norvegicus [4] = species on record: Rattus norvegicus; assay: Ability to inhibit the uptake of tritiated norepinephrine (NE) at 0.1 uM concentration; format: functional
Summary of the method: (§2)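 Male Wistar rat brain synaptosomes (P2 fraction): hypothalamus for NE, striatum for DA, cerebral cortex for 5-HT. Buffer is Tris- or HEPES-buffered salt medium with glucose, ascorbate and nialamide, pH 7.4 at 37 °C. Preincubated 10 min at 37 °C with compound. Uptake started with [3H]NE 100–300 nM, [3H]DA 50–300 nM or [3H]5-HT 100–200 nM, incubated 3 min (DA) or 6–10 min (NE, 5-HT). Blanks held on ice. Filtered, counted by scintillation.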

[5] = molecular target: Sodium-dependent serotonin transporter (Rattus norvegicus) (UniProt P31652); assay: Inhibition of tritiated serotonin(5-HT) uptake at 0.1 uM concentration; format: functional; summary of the method: as §2
Sodium-dependent serotonin transporter (Rattus norvegicus), sequence (P31652 whole entry): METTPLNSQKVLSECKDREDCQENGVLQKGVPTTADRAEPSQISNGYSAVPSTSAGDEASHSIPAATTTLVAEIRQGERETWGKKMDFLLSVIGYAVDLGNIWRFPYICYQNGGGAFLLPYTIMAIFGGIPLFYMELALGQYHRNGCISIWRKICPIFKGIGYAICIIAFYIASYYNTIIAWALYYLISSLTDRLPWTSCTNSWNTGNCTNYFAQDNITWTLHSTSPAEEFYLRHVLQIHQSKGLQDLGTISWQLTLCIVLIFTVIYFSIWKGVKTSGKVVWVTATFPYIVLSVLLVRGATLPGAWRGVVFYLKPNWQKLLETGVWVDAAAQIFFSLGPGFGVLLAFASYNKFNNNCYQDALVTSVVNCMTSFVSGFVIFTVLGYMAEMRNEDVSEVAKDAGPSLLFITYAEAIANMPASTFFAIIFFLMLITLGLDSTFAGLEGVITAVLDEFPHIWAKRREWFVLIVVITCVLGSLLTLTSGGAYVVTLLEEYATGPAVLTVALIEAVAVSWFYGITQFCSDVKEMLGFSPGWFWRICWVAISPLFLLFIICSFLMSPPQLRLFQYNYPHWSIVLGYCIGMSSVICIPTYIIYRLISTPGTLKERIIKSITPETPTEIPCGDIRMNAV

Mus musculus [6] = species on record: Mus musculus; assay: Gross behavioral effects ascertained in mice; C indicates overt convulsant; format: functional, organism-based
Summary of the method: (§3)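 Male Swiss Webster mice, 18–24 g, three per dose, given ip doses of 1, 3, 10, 30, 100 and 300 mg/kg. Observed for gross behavior and held for 4 days. Scored as weak (W), stimulant (S), depressant (D) or convulsant (C).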

Mus musculus [7] = species on record: Mus musculus; assay: Gross behavioral effects ascertained in mice; W/C indicates weak stimulant or depressant activity of little significance/ overt convulsant; format: functional, organism-based
Summary of the method: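 Male Swiss Webster albino mice, 18–24 g, three per dose, given ip 1, 3, 10, 30, 100 and 300 mg/kg. Gross behaviour observed and held 4 days. Estimated LD50 range from lethality count on day 4. Scored as weak stimulant/depressant, significant stimulant, significant depressant or overt convulsant.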

Mus musculus [8] = assay: (§4) Ability to antagonise intraperitoneal dose; inactive (<10% antagonism) at 30 mgjkg is represented as I-30.; format: functional, organism-based; summary of the method: as §1
[9] = molecular target: Norepinephrine transporter (Rattus norvegicus) (UniProt Q9WTR4); assay: Ability to inhibit the uptake of [3H]norepinephrine (NE) 0.1 uM concentration at rat brain synaptosomes; format: functional, subcellular; summary of the method: as §2
Norepinephrine transporter (Rattus norvegicus), sequence (Q9WTR4 as listed by the source): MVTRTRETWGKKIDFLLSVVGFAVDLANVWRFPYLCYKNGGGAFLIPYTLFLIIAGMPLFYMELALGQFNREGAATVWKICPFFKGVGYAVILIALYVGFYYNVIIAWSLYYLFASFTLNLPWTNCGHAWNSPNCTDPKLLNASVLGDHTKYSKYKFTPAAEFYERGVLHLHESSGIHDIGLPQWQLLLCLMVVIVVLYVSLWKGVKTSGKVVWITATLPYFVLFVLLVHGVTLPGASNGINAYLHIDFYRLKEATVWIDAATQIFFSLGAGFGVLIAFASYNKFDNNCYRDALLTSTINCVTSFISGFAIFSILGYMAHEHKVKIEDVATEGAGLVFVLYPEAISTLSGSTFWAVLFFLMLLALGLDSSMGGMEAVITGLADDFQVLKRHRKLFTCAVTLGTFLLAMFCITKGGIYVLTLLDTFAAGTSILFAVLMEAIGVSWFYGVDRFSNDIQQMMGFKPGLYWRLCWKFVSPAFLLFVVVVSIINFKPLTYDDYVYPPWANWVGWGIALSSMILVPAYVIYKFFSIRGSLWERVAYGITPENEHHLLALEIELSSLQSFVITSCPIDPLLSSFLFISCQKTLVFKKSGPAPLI

[10] = molecular target: Sodium-dependent serotonin transporter (Rattus norvegicus) (UniProt P31652); assay: Ability to inhibit the uptake of [3H]- serotonin(5-HT) 0.1 uM concentration at rat brain synaptosomes; format: functional, subcellular; summary of the method: as §2
Mus musculus [11] = species on record: Mus musculus; assay: Antagonism of tetrabenazine (TBZ)-induced depression measured in mice by motor activity; format: functional; conditions: Mus musculus; read-out: ED50; summary of the method: as §1
[12] = molecular target: Sodium-dependent dopamine transporter (Rattus norvegicus) (UniProt P23977); assay: Ability to inhibit the uptake of [3H]dopamine (DA) 0.1 uM concentration at rat brain synaptosomes; format: functional, subcellular; summary of the method: as §2
Sodium-dependent dopamine transporter (Rattus norvegicus), sequence (P23977 whole entry): as the sequence (P23977 whole entry) above

[13] = molecular target: T1, Adrenergic receptor alpha-1 (Rattus norvegicus, UniProt P15823+P23944+P43140); assay: Binding affinity towards alpha-1 adrenergic receptor; format: protein assay
T1 sequence (P15823 whole entry): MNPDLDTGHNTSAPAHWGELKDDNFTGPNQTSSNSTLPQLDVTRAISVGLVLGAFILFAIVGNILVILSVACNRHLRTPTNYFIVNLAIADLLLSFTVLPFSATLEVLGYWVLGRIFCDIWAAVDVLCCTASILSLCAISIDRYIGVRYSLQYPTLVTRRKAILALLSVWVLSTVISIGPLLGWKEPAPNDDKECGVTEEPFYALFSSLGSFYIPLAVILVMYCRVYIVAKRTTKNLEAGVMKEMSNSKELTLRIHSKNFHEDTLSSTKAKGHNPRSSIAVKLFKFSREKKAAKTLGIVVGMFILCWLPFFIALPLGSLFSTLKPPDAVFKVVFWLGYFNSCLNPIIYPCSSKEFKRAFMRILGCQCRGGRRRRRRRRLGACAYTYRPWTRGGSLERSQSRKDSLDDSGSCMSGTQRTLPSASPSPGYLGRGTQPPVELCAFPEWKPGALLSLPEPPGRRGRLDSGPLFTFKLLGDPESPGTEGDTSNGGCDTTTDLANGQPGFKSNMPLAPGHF
T1 sequence (P23944 whole entry): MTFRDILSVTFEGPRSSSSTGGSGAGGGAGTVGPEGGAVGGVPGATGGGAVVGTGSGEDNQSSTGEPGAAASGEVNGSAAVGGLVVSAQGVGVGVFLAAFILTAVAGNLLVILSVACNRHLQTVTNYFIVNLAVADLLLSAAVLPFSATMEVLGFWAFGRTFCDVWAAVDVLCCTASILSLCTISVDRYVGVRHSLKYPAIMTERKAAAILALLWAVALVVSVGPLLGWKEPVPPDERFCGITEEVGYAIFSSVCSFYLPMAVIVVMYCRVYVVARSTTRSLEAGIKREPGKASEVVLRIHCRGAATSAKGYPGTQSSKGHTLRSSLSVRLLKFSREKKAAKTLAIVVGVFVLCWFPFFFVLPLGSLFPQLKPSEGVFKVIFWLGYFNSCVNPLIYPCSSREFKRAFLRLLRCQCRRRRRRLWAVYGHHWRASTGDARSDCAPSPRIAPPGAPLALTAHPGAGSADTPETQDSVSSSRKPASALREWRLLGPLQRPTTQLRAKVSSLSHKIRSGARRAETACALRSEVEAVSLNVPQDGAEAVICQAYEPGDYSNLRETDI
T1 sequence (P43140 whole entry): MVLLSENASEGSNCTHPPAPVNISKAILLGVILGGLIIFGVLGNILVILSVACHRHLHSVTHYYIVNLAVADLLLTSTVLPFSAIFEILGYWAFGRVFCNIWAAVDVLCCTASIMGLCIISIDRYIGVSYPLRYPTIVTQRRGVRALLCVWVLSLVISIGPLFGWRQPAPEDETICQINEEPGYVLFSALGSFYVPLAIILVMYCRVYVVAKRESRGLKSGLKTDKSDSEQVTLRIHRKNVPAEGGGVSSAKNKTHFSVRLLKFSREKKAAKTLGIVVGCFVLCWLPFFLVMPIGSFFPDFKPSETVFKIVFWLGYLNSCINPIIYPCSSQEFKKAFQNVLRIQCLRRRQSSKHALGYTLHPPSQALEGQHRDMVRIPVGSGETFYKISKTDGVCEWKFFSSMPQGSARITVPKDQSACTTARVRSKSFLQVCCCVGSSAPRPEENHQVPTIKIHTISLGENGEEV

Mus musculus [14] = species on record: Mus musculus; assay: Gross behavioral effects ascertained in mice; S indicates significant stimulant properties.; format: functional, organism-based; summary of the method: as §3
[15] = molecular target: Muscarinic acetylcholine receptor (Rattus norvegicus) (UniProt P08482+P08483+P08485+P08911+P10980); assay: Binding affinity towards Muscarinic acetylcholine receptor at 1.0 uM concentration; format: protein assay
[16] = molecular target: Norepinephrine transporter (Rattus norvegicus, UniProt Q9WTR4); assay: Inhibition of uptake of tritiated norepinephrine (NE) in rat synaptosomes; format: subcellular, Brain
Norepinephrine transporter, sequence (Q9WTR4 whole entry): as the sequence (Q9WTR4 as listed by the source) above

[17] = molecular target: D(2) dopamine receptor (Rattus norvegicus) (UniProt P61169); assay: Binding affinity towards dopamine receptor D2 at 1.0 uM concentration
D(2) dopamine receptor (Rattus norvegicus), sequence (P61169 whole entry): as the sequence (P61169 whole entry) above
Summary of the method: (§5)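 Rat brain crude synaptic membranes in 20 mM NaHEPES pH 7.5. Ligands: α1 cortex […] 0.4 nM, nonspecific with (-)-NE 100 μM, 30 min at 25 °C. […] D2 striatum [3H]spiperone 0.05 nM with (+)-butaclamol 1 μM, 45 min at 37 °C. S1 cortex [3H]5-HT 1 nM plus glutathione and MgCl2, with 5-HT 10 μM, 20 min at 37 °C. […] Samples filtered on GF/B and counted.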

Mus musculus [18] = species on record: Mus musculus; assay: Antagonism of tetrabenazine (TBZ)-induced depression in mice measured for ptosis; format: functional; conditions: Mus musculus; read-out: ED50; summary of the method: as §1
[19] = molecular target: Adrenergic receptor alpha-2 (Rattus norvegicus) (UniProt P22086+P19328+P22909); assay: Binding affinity towards alpha-2 adrenergic receptor at 1.0 uM concentration; format: protein assay
[20] = molecular target: Serotonin 2 (5-HT2) receptor (Rattus norvegicus) (UniProt P30994+P08909+P14842); assay: Binding affinity towards 5-hydroxytryptamine 2 receptor at 1.0 uM concentration; format: protein assay; summary of the method: as §5
Serotonin 2 (5-HT2) receptor (Rattus norvegicus), sequence (P08909 whole entry, looked up): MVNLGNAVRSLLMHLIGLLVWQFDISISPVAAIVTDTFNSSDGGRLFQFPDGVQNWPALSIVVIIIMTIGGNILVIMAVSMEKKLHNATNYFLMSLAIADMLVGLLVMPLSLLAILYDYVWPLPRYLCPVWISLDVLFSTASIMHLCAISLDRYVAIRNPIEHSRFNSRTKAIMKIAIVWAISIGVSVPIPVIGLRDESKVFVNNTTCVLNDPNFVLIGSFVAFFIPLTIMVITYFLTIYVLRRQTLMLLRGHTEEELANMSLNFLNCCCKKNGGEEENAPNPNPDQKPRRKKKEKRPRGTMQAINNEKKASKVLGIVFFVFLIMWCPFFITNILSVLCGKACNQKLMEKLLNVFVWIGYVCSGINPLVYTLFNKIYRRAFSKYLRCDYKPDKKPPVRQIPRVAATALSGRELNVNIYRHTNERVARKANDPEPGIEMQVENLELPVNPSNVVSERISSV
Serotonin 2 (5-HT2) receptor (Rattus norvegicus), sequence (P14842 whole entry, looked up): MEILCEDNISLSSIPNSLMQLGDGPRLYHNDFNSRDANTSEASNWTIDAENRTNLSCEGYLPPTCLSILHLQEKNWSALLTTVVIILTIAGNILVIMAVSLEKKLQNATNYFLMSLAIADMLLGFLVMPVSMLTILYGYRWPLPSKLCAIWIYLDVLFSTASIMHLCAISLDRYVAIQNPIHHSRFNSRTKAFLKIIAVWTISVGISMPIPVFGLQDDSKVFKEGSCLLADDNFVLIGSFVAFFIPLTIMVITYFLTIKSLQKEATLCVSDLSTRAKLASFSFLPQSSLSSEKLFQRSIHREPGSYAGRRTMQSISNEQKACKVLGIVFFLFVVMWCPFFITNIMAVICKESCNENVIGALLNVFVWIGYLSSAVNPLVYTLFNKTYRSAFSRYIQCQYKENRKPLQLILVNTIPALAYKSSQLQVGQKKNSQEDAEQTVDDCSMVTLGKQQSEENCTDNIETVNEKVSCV
Serotonin 2 (5-HT2) receptor (Rattus norvegicus), sequence (P30994 whole entry, looked up): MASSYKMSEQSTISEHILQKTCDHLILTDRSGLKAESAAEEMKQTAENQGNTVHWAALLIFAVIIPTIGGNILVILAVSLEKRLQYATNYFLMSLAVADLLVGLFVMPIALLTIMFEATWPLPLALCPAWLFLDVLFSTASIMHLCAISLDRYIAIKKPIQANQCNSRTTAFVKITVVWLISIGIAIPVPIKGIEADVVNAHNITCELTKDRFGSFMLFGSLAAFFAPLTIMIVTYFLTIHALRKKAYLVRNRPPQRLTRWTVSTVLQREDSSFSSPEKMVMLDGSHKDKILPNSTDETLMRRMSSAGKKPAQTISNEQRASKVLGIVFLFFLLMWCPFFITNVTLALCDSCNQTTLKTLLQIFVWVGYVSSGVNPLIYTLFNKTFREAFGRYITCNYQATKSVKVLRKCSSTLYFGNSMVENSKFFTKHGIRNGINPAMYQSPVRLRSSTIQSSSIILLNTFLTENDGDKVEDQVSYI

Mus musculus [21] = assay: as §4; format: functional, organism-based; summary of the method: as §1; remark: listed apart in the source
Mus musculus [22] = species on record: Mus musculus; assay: Gross behavioral effects ascertained in mice; W indicates weak stimulant or depressant activity of little significance.; format: functional, organism-based; summary of the method: as §3
[23] = molecular target: Serotonin 2 (5-HT2) receptor (Rattus norvegicus, UniProt P30994+P08909+P14842); assay: Binding affinity towards 5-hydroxytryptamine 2 receptor; format: protein assay
[24] = molecular target: Serotonin 1 (5-HT1) receptor (Rattus norvegicus) (UniProt P28564+P30940+P19327+P28565); assay: Binding affinity towards serotonin S1 receptor at 1.0 uM; format: protein assay; summary of the method: as §5
Rattus norvegicus [25] = species on record: Rattus norvegicus; assay: Ability to inhibit the uptake of tritiated dopamine (DA) 1 uM concentration; format: functional
Summary of the method: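 Rat brain synaptosomal [3H]dopamine uptake: striatal P2 fraction, test compound at 1.00 μM. Preincubated at 37 °C, then 50–300 nM [3H]DA for 3 min. Blanks on ice. Filtration and scintillation counting; percent inhibition of control uptake.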

Ki [3] [nM] | inhibition [9] [%] | inhibition [10] [%] | inhibition [12] [%] | Ki [16] [nM] | SMILES | ED50 at 30 mg/kg (Mus musculus [2]) [mg/kg] | behavior (Mus musculus [7]) | ED50 (Mus musculus [11]) [mg/kg] | behavior (Mus musculus [22]) | further results
106 |  |  |  |  | Br.COc1cc2c(cc1OC)[C@@H]1CCCN1C[C@H]2c1ccccc1 | > 30 |  |  |  | ED50 (Mus musculus [1]): inactive; Ki (D(1A) dopamine receptor): 452 nM; Ki (D(2) dopamine receptor): 400 nM; Inhibition (Rattus norvegicus [4]): 16%; inhibition [5]: 10%; behavior (Mus musculus [6]): Convulsant
 | 4 | 4 | 0 |  | c1ccc([C@@]23CCCN2CCc2ccccc23)cc1 |  | Weak/Overt convulsant | > 60 |  | ED50 (Mus musculus [8]): inactive
43.5 |  |  |  | 10.5 | Br.Oc1cc2c(cc1O)[C@H]1CCCN1C[C@H]2c1ccccc1 |  |  | 0.87 |  | Ki (D(1A) dopamine receptor): 106 nM; Ki [13]: 87 nM; behavior (Mus musculus [14]): Stimulant; inhibition [15]: 0%; inhibition [17]: 20%; ED50 (Mus musculus [18]): 0.53 mg/kg; inhibition [19]: 21%; inhibition [20]: 46%
 | 0 | 4 | 33 |  | c1ccc([C@@H]2CN3CC[C@@H]4CCCC[C@@]43c3ccccc32)cc1 |  |  |  | Weak | ED50 (Mus musculus [8]): inactive; ED50 (Mus musculus [21]): inactive
40 |  |  |  | 24 | C[C@@]12CCCN1C[C@H](c1ccccc1)c1ccccc12 |  | Weak/Overt convulsant | 9.2 |  | ED50 (Mus musculus [18]): 3.8 mg/kg
160 |  |  |  |  | Cl.c1ccc([C@@H]2CN3CCC[C@H]3c3ccccc32)cc1 | > 30 |  |  |  | 
7.7 |  |  |  | 0.55 | Br.Fc1ccc([C@@H]2CN3CCC[C@@H]3c3cc(F)ccc32)cc1 |  |  | > 30 | Partial stimulant | Ki (D(1A) dopamine receptor): 183 nM; Ki [23]: 7.4 nM; Ki (D(2) dopamine receptor): 241 nM; Ki [13]: 536 nM; inhibition [24]: -6%; inhibition [15]: 0%; ED50 (Mus musculus [18]): 0.05 mg/kg; inhibition [19]: 25%
 | 0 | 3 | 3 |  | C[C@H]1[C@@H](c2ccccc2)c2ccccc2[C@@H]2CCCN21 |  |  | > 60 | Weak | ED50 (Mus musculus [8]): inactive
 | 10 | 25 | 21 |  | O=[N+]([O-])c1ccc([C@@H]2CN3CCC[C@H]3c3ccccc32)cc1 | > 30 |  | > 30 | Weak | 

SMILES | Ki [3] [nM] | inhibition [9] [%] | inhibition [10] [%] | inhibition [12] [%] | Ki [16] [nM] | ED50 at 30 mg/kg (Mus musculus [2]) [mg/kg] | behavior (Mus musculus [7]) | ED50 (Mus musculus [11]) [mg/kg] | behavior (Mus musculus [22]) | further results
F[C@@]1(c2ccccc2)CN2CCC[C@H]2c2ccccc21 |  |  | -3 | 22 | ~100 | > 30 | Weak/Overt convulsant | > 30 |  | 
c1ccc2c(c1)CCN1CCC[C@@H]21 |  | 1 | -10 |  |  |  | Weak/Overt convulsant |  |  | ED50 (Mus musculus [1]): inactive; ED50 (Mus musculus [21]): inactive; Inhibition (Rattus norvegicus [25]): 18%
